Columns and labels:
[1] = molecular target: T1, Sterol O-acyltransferase 2 (Homo sapiens, UniProt O75908); assay: Inhibition of human ACAT2
T1 sequence (O75908 whole entry): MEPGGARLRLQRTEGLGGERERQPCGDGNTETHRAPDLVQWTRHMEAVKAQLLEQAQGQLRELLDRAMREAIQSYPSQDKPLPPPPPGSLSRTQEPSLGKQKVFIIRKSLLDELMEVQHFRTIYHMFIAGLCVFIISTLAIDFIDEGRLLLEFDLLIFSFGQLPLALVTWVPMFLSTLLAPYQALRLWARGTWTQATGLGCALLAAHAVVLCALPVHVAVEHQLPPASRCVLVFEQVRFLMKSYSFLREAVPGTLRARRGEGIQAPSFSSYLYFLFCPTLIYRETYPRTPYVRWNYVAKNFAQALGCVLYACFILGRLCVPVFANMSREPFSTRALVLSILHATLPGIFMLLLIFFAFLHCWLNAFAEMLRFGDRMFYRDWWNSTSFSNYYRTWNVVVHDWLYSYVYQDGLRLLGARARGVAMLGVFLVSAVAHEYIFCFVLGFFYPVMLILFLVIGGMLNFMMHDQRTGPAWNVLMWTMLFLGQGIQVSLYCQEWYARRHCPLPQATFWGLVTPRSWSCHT
Outline: (§1)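 IC50 values are the average of at least two independent determinations.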

[2] = molecular target: T2, Diacylglycerol O-acyltransferase 1 (Mus musculus, UniProt Q9Z2A7); assay: Inhibition of mouse DGAT1; outline: as §1
T2 sequence (Q9Z2A7 whole entry): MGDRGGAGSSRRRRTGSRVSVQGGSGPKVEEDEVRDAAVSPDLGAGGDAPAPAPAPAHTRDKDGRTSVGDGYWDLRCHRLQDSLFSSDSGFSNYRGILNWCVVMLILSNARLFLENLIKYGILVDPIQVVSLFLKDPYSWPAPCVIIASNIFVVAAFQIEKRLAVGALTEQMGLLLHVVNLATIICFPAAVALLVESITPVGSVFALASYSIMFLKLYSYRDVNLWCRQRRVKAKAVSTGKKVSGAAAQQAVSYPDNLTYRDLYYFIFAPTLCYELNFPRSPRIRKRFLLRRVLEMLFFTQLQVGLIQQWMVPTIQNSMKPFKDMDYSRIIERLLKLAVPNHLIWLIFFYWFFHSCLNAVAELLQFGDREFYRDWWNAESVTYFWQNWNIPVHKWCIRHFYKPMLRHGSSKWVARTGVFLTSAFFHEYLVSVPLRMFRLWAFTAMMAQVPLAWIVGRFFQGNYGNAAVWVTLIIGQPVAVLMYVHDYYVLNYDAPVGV

Mus musculus [3] = assay: Reduction of postprandial plasma triglyceride level in C57BL/6J mouse at 3 mg/kg, po administered 15 mins prior to corn oil bolus challenge measured after 2 hrs relative to vehicle-treated control; type: functional; set-up: scale not given: the % may be the effect or the level left
Outline: (§2)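 Vehicle is 20% hydroxypropyl-β-cyclodextrin; compound or vehicle is given 15 min before time 0. Mice receive a 0.25 mL corn oil bolus at time 0. Terminal blood is taken by heart puncture at 120 min. Plasma TG is measured by an enzymatic colorimetric kit with absorbance read at 600 nm. Values are the mean ± SEM from eight studies, as % reduction versus vehicle.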

Mus musculus [4] = assay: Reduction of postprandial plasma triglyceride level in C57BL/6J mouse at 1 mg/kg, po administered 15 mins prior to corn oil bolus challenge measured after 2 hrs relative to vehicle-treated control; type: functional; set-up: scale not given: the % may be the effect or the level left; outline: as §2
Mus musculus [5] = assay: Reduction of plasma triglyceride level in C57BL/6J mouse at 3 mg/kg, po administered 15 mins prior to corn oil bolus challenge measured after 12 hrs relative to vehicle-treated control; type: functional; set-up: scale not given: the % may be the effect or the level left
[6] = AUC in rat at 10 mg/kg, po; type: ADME, organism-based; set-up: dose 10 mg/kg, route oral; conditions: plasma
[7] = molecular target: T3, PXR (nuclear receptor subfamily 1 group I member 2) (Homo sapiens, UniProt O75469); assay: Activation of PXR (unknown origin) at 10 uM; type: ADME; conditions: read-out: FC
T3 sequence (O75469 whole entry): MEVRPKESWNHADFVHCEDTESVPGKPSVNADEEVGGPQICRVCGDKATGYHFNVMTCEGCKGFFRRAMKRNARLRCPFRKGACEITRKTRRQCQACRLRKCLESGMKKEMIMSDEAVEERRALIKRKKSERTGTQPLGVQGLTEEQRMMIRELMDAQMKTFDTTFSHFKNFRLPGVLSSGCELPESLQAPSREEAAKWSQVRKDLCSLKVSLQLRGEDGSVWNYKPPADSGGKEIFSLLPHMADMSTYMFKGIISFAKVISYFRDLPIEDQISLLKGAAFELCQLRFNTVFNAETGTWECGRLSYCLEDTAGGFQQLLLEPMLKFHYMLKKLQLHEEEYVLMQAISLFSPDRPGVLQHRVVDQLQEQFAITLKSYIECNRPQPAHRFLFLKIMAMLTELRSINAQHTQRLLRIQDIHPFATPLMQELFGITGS

Cytochrome P450 1A1 = molecular target: T4, Cytochrome P450 1A1 (Homo sapiens, UniProt P04798); assay: Induction of CYP1A1 (unknown origin); type: ADME
T4 sequence (P04798 whole entry): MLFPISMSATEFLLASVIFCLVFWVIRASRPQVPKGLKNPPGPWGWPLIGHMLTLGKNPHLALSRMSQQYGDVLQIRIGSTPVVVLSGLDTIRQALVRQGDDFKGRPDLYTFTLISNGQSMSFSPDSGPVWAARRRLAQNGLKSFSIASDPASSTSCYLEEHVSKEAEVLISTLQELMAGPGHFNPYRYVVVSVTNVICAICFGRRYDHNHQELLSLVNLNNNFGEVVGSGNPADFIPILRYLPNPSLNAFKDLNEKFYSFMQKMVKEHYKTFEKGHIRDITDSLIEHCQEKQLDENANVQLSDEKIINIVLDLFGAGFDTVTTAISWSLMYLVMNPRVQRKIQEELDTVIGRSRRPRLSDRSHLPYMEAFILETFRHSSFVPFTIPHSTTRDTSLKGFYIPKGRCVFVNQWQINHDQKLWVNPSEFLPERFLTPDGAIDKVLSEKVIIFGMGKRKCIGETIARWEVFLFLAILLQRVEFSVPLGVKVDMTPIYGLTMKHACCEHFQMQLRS

- IC50 [1]: 1100 nM
- IC50 [2]: 10 nM
- AUC [6]: 79 µM·h
- fold induction at 10 µM [7]: 1.4
- Activity (Cytochrome P450 1A1): Active
SMILES: Cc1cc(C(=O)Nc2ccccc2)c2ccc(-c3ccc([C@H]4CC[C@H](CC(=O)O)CC4)cc3)cc2n1
- Activity (Mus musculus [3]): -100%
- Activity (Mus musculus [4]): -94%
- Activity (Mus musculus [5]): -79%

— ChEMBL document CHEMBL3232904, “Discovery of novel quinoline carboxylic acid series as DGAT1 inhibitors” (Bioorg Med Chem Lett, 2014)
